Test results: ChEMBL document CHEMBL1143027, “An efficient synthesis of 3-fluoro-5-thio-xylofuranosyl nucleosides of thymine, uracil, and 5-fluorouracil as potential antitumor or/and antiviral agents” (Bioorg Med Chem, 2007)
Several values for one entry are separate records, joined by “and”; a condition that tells them apart may be missing. Identical values can stand only once.

Columns and labels:
Rotavirus [1] = test: Antiviral activity against rotavirus RF in human Caco-2 cells after neutralization of virus in solution pre-incubated with compound for 12 hrs before infection; assay type: functional, organism-based
Outline: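 Rotavirus RF (grown on Caco-2 with trypsin, 1.5 TCID50/mL, 100 µL per well) pre-incubated 12 h with 3-fold compound dilutions (initial 0.5 mg/mL) in trypsin-containing DMEM, then added to Caco-2 monolayers at 37 °C, 5% CO2. Infected treated wells (n=6) compared with virus-only wells (n=6). IC50 read from the concentration–effect curve.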

[2] = Selectivity index, Ratio of CC50 for human Caco-2 cells to IC50 for rotavirus RF in human Caco2 cells after neutralization of virus in solution before infection; assay type: functional
Outline: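 Ratio of Caco-2 CC50 (72 h crystal violet assay) to rotavirus IC50 from the 12 h pre-attachment neutralization assay.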

Rotavirus [3] = test: Antiviral activity against rotavirus RF infected human Caco-2 cells following viral attachment after 72 hrs; assay type: functional, organism-based; details: Caco-2, 72 h
Outline: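 Washed Caco-2 monolayers exposed to rotavirus RF (1.5 TCID50/mL) for 1 h at 37 °C, 5% CO2 to allow attachment. Unbound virus washed off with plain DMEM, then 3-fold compound dilutions (initial 0.5 mg/mL) added at once. Infected wells (n=6) compared with virus-only controls (n=6). IC50 read from the curve.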

[4] = Selectivity index, Ratio of CC50 for human Caco-2 cells to IC50 for rotavirus RF infected human Caco2 cells after viral attachment; assay type: functional
Outline: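 Ratio of Caco-2 CC50 (72 h crystal violet assay) to rotavirus IC50 from the post-attachment infectivity assay.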

[5] = Cytotoxicity against human H4 cells after 72 hrs; assay type: cell-based
Outline: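 H4 human fetal small intestine cells grown in DMEM with 5% fetal calf serum and L-glutamine (2 mmol/L). Cells were exposed to 3-fold serial dilutions starting at 0.5 mg/mL (DMSO stock, final DMSO <0.1%) at 37 °C for 72 h. Treated (n = 2) vs control (n = 24) wells; CC50 from concentration–effect curve.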

Caco-2 [6] = test: Cytotoxicity against human Caco-2 cells after 72 hrs; assay type: functional; details: Caco-2, 72 h
Outline: (§1)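 Cells grown in DMEM with 5% FCS and L-glutamine, then seeded in 96-well plates. Treated with 3-fold serial dilutions (initial 0.5 mg/mL; DMSO stocks, final DMSO <0.1%) for 72 h at 37 °C. Treated wells (n=2) compared with controls (n=24). CC50 read from the concentration–effect curve.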

[7] = Cytotoxicity against human skin melanoma cells after 72 hrs; assay type: functional; details: Melanoma cell; outline: as §1
MCF7 [8] = test: Cytotoxicity against human MCF7 cells after 72 hrs; assay type: functional; details: MCF7, 72 h; outline: as §1
H4 [9] = test: Selectivity index, Ratio of CC50 for human H4 cells to CC50 for human Caco-2 cells; assay type: functional
Outline: (§2)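 Tumor selectivity index: CC50 on normal fetal intestinal H4 cells divided by CC50 on the named tumor line, both from the 72 h crystal violet cytotoxicity assay.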

H4 [10] = test: Selectivity index, Ratio of CC50 for human H4 cells to CC50 for human skin melanoma cells; assay type: functional; outline: as §2
MCF7 [11] = test: Selectivity index, Ratio of CC50 for human H4 cells to CC50 for human MCF7 cells; assay type: functional; outline: as §2
Caco-2 [12] = test: Growth inhibition of human Caco-2 cells after 10 days; assay type: functional, cell-based; details: Caco-2, 240 h
Outline: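 Caco-2 cells seeded at 10 cells/well in DMEM/10% FBS with 3-fold compound dilutions (initial 0.5 mg/mL), six wells per series. Incubated 10 days at 37 °C in a humidified incubator, then colonies counted. Colony number in treated wells (n=2) compared with controls (n=24). IC50 read from the concentration–effect curve.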

SMILES | IC50 (Rotavirus [1]) | Ratio CC50/IC50 [2] | IC50 (Rotavirus [3]) | Ratio CC50/IC50 [4] | CC50 at 72 h [5] [µM] | CC50 (Caco-2 [6]) [µM] | CC50 [7] [µM] | CC50 (MCF7 [8]) [µM] | Selectivity index (H4 [9]) | Selectivity index (H4 [10]) | Selectivity index (MCF7 [11]) | IC50 (Caco-2 [12]) [µM]
CC(=O)O[C@@H]1[C@@H](F)[C@@H](CSC(C)=O)O[C@H]1n1cc(C)c(=O)[nH]c1=O | 2 µg/mL and 5.55 µM | 10 | 16.6 µM and 6 µg/mL | 3.33 | 139 | 55.5 | 278 | 278 | 2.5 | 0.5 | 0.5 | 1.9
CC(=O)O[C@@H]1[C@@H](F)[C@@H](CSC(C)=O)O[C@H]1n1cc(F)c(=O)[nH]c1=O | 6 µg/mL and 16.5 µM | 3.33 | 16.5 µM and 6 µg/mL | 3.33 | 1370 | 54.9 | 16.5 | 1370 | 25 | 83.2 | 1 | 16.5
CC(=O)O[C@@H]1[C@@H](F)[C@@H](CSC(C)=O)O[C@H]1n1ccc(=O)[nH]c1=O | 6 µg/mL and 17.3 µM | 3.33 | 17.3 µM and 6 µg/mL | 3.33 | 1440 | 57.8 | 17.3 | 289 | 25 | 83.5 | 5 | 5.8
O=c1[nH]cc(F)c(=O)[nH]1 [FLUOROURACIL] |  |  |  |  | 3840 | 384 | 46.1 | 769 | 10 | 83.4 | 5 | 1.5
Cc1cn([C@H]2C[C@H](N=[N+]=[N-])[C@@H](CO)O2)c(=O)[nH]c1=O [ZIDOVUDINE] | 20 µg/mL and 74.8 µM | 0.75 | 22.4 µM and 6 µg/mL | 2.5 |  |  |  |  |  |  |  | 
